Published values of several laboratories.
Lines come from different studies, so protocols differ.
Target: Glucocorticoid receptor (NR3C1, Homo sapiens, UniProt P04150)
Residues used in one study (P04150 1-777): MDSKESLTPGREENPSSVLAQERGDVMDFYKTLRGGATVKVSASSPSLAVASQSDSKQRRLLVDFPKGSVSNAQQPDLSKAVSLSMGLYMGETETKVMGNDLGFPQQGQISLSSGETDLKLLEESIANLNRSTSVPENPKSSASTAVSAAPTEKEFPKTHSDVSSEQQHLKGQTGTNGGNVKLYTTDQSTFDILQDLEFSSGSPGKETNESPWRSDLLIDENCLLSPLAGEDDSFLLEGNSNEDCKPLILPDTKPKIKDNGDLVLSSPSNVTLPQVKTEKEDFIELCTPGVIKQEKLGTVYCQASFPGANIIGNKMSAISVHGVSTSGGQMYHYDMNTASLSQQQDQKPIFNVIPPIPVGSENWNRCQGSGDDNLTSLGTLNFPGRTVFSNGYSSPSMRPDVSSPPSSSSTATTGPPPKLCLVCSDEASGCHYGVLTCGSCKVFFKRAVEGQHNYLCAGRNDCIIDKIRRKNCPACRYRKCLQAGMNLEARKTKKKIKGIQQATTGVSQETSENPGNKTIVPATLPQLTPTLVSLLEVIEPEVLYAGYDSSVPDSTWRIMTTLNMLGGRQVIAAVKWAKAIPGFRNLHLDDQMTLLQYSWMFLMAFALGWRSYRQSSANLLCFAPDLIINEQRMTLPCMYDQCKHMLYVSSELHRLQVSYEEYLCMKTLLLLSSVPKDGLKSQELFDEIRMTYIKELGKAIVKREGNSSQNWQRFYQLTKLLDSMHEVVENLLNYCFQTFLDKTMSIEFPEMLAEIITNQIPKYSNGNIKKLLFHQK

SMILES	test	conditions	measurement	result
CC(C)N1CCC[C@H]1CNC(=O)c1cn(C2CCCC2)c(=O)c2c1c1ccccc1n2C	ligand displacement, radioligand	10 µM	inhibition	1%
Nc1ncc(-c2nc(N3CCOCC3)nc(N3CCOCC3)n2)c(C(F)F)n1	cell-free assay, radioligand	10 µM	remaining signal	105%
c1ccc(C(NCCNC(c2ccccc2)c2ccccc2)c2ccccc2)cc1	cell-free assay	10 µM	inhibition	6%
O=C(Nc1cccnn1)N1CCN([C@@H]2CCOc3cc(C(F)(F)F)ccc32)CC1	cell-free assay	20 µM	inhibition	4%
COCc1c(-c2cc3cc(C)cc(OC)c3s2)c2c(N)ncnn2c1CN1CCNC(=O)C1	ligand displacement, radioligand	10 µM	inhibition	-1%
Clc1ccc2c(C3CCN(CCc4c[nH]c5ccccc45)CC3)c[nH]c2c1	ligand displacement, radioligand	10 µM	inhibition	7%
C[C@H](C(=O)N[C@H]1COc2ccccc2[C@@H]1S(C)(=O)=O)c1ccc(F)cc1	cell-free assay	10 µM	inhibition	14%
CN(CCN1CCC(OC(=O)Nc2ccccc2-c2ccccc2)CC1)C(=O)c1ccc(CN2CCC(C(N)=O)CC2)cc1	ligand displacement, radioligand	1 µM	inhibition	-8%
